# Bioassay records from PubChem BioAssay.
# bIAP activator: bovine intestinal alkaline phosphatase activators, primary screen, biochemical, bovine IAP, CDP-star luminescence; alkaline phosphatase, intestinal [Bos taurus]; hit rate 0.17% among 200,000; activation factor at 20 µM; purified bovine IAP, 30 min; active compounds read high; fold of DMSO-control signal, blank-subtracted;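 active = activation factor of 2 or more at 20 µM, a signal rise over negative controls twice the positive control's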
# mIAP inh: inhibitors of mouse IAP, primary screen, biochemical, luminescence, uHTS; intestinal alkaline phosphatase [Mus musculus]; purified mouse IAP, CDP-Star luminescence, 30 min; inhibition, % at 10 µM; hit rate 0.2% among 330,000; AID 2806, 2010;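 active = inhibition of at least 40% at 10 µM in the primary screen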;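 also: plate controls were DMSO with enzyme for no effect and no enzyme wells for full effect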
# hIAP activ: human IAP activators, primary screen, biochemical, luminescence, uHTS. activation factor at 10 µM. AID 2524, 2010. Intestinal-type alkaline phosphatase (Homo sapiens), P09923. hit rate 0.16% among 330,000. purified human IAP, CDP-Star luminescence, 30 min; active compounds read high; 1 = vehicle-only enzyme, 0 = enzyme-free background;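 active = activation factor of the enzyme at least 2-fold when tested at 20 µM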
# Target sequence (P09923 whole entry, looked up): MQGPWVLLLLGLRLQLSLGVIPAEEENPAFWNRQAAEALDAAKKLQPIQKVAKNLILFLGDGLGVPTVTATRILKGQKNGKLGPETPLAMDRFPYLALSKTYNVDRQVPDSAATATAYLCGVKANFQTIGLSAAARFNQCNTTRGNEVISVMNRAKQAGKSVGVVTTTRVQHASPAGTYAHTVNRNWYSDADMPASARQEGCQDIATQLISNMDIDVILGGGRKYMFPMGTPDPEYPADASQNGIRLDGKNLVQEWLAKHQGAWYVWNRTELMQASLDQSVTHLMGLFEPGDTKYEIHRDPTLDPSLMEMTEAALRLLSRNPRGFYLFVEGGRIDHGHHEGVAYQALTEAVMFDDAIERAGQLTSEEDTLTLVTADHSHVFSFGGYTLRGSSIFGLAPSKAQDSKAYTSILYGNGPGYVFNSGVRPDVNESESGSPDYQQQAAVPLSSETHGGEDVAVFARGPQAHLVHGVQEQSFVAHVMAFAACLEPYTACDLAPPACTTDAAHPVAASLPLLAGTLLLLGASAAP
# mIAP act: activators of mouse IAP, primary screen, biochemical, luminescence, uHTS; hit rate 0.24% among 330,000; activation factor at 10 µM; AID 2805, 2010; muIAP, CDP-Star luminescence, 30 min; active compounds read high; 1 = vehicle-only enzyme signal, 0 = enzyme-free wells; intestinal alkaline phosphatase [Mus musculus];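 active = activation factor of at least 2 at 20 µM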
#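 Assay system: mouse IAP enzyme; reagent: chemiluminescent substrate CDP-Star; dosing: test compounds delivered from DMSO solution; schedule: 30 min at room temperature; measured by: luminescence from enzymatic CDP-Star hydrolysis; controls: DMSO-only wells and no-enzyme negative control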
# bIAP inh: bovine intestinal alkaline phosphatase inhibitors, primary screen, selectivity assay for TNAP inhibitor project, biochemical, bovine IAP, CDP-star luminescence. AID 1019, 2008. inhibition, % at 20 µM. alkaline phosphatase, intestinal [Bos taurus]. purified bovine IAP, 30 min. 190,000 tested, under 10 active;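 active = over 50% inhibition of intestinal alkaline phosphatase at 20 µM in the single-dose screen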
#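 Incubation: 30 min reaction at room temperature / Material: purified bovine intestinal alkaline phosphatase (IAP) enzyme / Input: enzyme at 1/65,000,000 dilution / Dosing: 20 µM single dose / Signal: CDP-star luminescence signal / Reagent: CDP-star chemiluminescent phosphatase substrate, 30 µM final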
# hIAP inh: human IAP inhibitors, primary screen, biochemical, luminescence, uHTS; Intestinal-type alkaline phosphatase (Homo sapiens), P09923; purified IAP, CDP-Star luminescence, 30 min; inhibition, % at 10 µM; hit rate 0.12% among 330,000; AID 2544, 2010;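 active = inhibition reaching a set limit with compound at 10 µM in the primary screen, cut at about 35% in these data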;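 also: plate controls were DMSO wells with enzyme for no effect and no-enzyme buffer wells for full effect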
# * hit, by the source's call; . = no result given. A selection: hits, their analogues and other compounds. The true share with any hit is near 0.72%.
SMILES,bIAP activator,mIAP inh,hIAP activ,mIAP act,bIAP inh,hIAP inh
Cc1ccc(NC(=O)CCCN2C(=O)/C(=C/C=C/c3ccccc3)SC2=S)cc1,0.7,17.3,0.847,0.827,31.8,15.3
Cc1cc(F)ccc1S(=O)(=O)Nc1ccccc1C(=O)Nc1ncn[nH]1,1.6,7.4,1.09,0.926,-60.9,-8.9
CCCCCCCCC(=O)NC(NC(=S)N1CCOCC1)C(Cl)(Cl)Cl (stereo unspecified),1,-235.6,1.73,3.36*,4.9,-73.1
O=C(Nc1ccncc1)Nc1cccc(Cl)c1Cl,.,-73.3,1.25,1.73,.,-25.3
COc1ccc(C2=NOC(Cn3nc(-c4ccccc4)cc3C(=O)NCc3cccc(C(F)(F)F)c3)C2)cc1 (stereo unspecified),.,-223.7,1.08,3.24*,.,-8.3
COc1cc(OC)cc(-c2oc(=O)c3cc(OC)c(OC)cc3c2/C=C/c2ccc(F)cc2)c1,.,7.8,1.02,0.922,.,-1.6
Cc1ccc(NC(=O)Nc2cc(S(=O)(=O)N(C)C)ccc2C)cc1,0.8,-177.3,1.1,2.77*,18.8,-10.2
FC(F)(F)c1cccc(NC(=S)NCc2ccc(Cl)cc2)c1,0.9,-170.0,1.06,2.7*,10.3,-5.7
COc1cc(CNCc2ccccn2)ccc1OCc1ccc(Cl)c(Cl)c1,2.4*,-19.5,1.21,1.2,-141.8,-21.4
COc1cccc(-c2cc(C(=O)N3CCc4ccccc4C3)[nH]n2)c1,.,-14.2,0.991,1.14,.,0.9
O=C(CS(=O)c1ccc(F)cc1)N1CCOCC1 (stereo unspecified),.,-11.7,0.997,1.12,.,0.3
C[C@@H]1CN([C@H](C)CO)C(=O)c2cc(NC(=O)Nc3ccc(F)cc3)ccc2O[C@H]1CN(C)C(=O)Nc1ccc(C(F)(F)F)cc1,.,-103.4,1.07,2.03*,.,-6.9
Cc1nn(Cc2noc(C(=O)NC3CCC(C)CC3)n2)c(C)c1Br (stereo unspecified),.,1.5,1.53,0.985,.,-52.9
Cc1ncoc1C(=O)Nc1ccc2c(c1)OCCO2,0.9,7.8,0.841,0.922,5.3,15.9
Cc1ccc(S(=O)(=O)N(C)C)cc1NC(=S)NC12CC3CC(CC(C3)C1)C2,0.3,.,.,.,.,.
Cc1cccc(C)c1NC(=O)Cn1cc(C=O)c2ccccc21,.,-14.7,0.939,1.15,.,6.1
Cc1ccnn1CCC(=O)N1CCCC(Nc2ccc(F)c(F)c2)C1 (stereo unspecified),.,-0.7,0.927,1.01,.,7.3
O=C(Nc1nc(-c2ccccc2)cs1)NC1CCCCC1,0.8,-156.9,1.05,2.57*,17.1,-4.7
C=CCn1c(-c2ccc(OC)cc2)nc2ccccc21,0.9,7.3,0.991,0.927,13.3,1.0
COC(=O)Nc1ccc(S(=O)(=O)Nc2ccc(O)cc2)cc1,2.4*,11.8,1.05,0.882,-142.1,-5.1
CCC(C)(C)NC(=O)C(c1cccs1)N(C(=O)c1ccn[nH]1)c1cccc(OC)c1 (stereo unspecified),2.1*,-3.5,0.936,1.03,-105.8,6.4
O=C(Nc1ccc(Cl)cc1)NC1CCCCC1,1.1,-16.1,1.09,1.16,-8.7,-9.0
COc1cccc(CC(=O)NC2CCSc3ccccc32)c1 (stereo unspecified),.,0.5,0.87,0.995,.,13.0
COc1ccc(NC(=O)c2cc(-c3cc(Cl)ccc3O)n[nH]2)c(OC)c1,.,1.9,1.36,0.981,.,-36.4
Cc1ccc(NS(=O)(=O)c2cccc(C(=O)NNC(=O)c3cccn3C)c2)c(C)c1,.,2.1,1.11,0.979,.,-10.6
C=C(C)[C@@H]1CC[C@]2(C(=O)O)CC[C@]3(C)C(CCC4[C@@]5(C)CC[C@H](O)C(C)(C)C5CC[C@]43C)C12 (stereo partly specified),.,47.0*,1.28,0.53,.,-28.2
Nc1nnnn1/N=C/c1ccco1,1,6.5,1.04,0.935,1.5,-4.5
